Measurements as given in ChEMBL document CHEMBL3259660, “Haloemodin as novel antibacterial agent inhibiting DNA gyrase and bacterial topoisomerase I” (J Med Chem, 2014).
Values after ≈ are worked out from the molar mass of the structure shown. Active and inactive are the calls of the source. No cut-off for these calls is given here.

Key:
[1] = target: DNA gyrase (Staphylococcus aureus) (UniProt P0A0K8+P20831); experiment: Inhibition of Staphylococcus aureus DNA gyrase-mediated double-stranded catenated kinetoplast DNA decatenation at 90 uM after 30 mins by agarose gel electrophoresis in presence of ATP; assay type: protein-complex assay
Procedure, shortened: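 kDNA decatenation: 200 ng catenated kDNA with 1 U S. aureus gyrase, E. coli gyrase or human Topo IIα in assay buffer with ATP, 37 °C for 30 min. Stopped with universal stop solution, resolved on 1% agarose, ethidium bromide stained, UV imaging.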

DNA topoisomerase 1 = target: T1, DNA topoisomerase 1 (Homo sapiens, UniProt P11387); experiment: Inhibition of human topoisomerase 1-mediated pHOT-1 DNA relaxation at 10 to 150 uM treated with pHOT-1 substrate for 15 mins prior to enzyme addition for 30 mins by agarose gel electrophoresis; details: 0.5 h
T1 sequence (P11387 whole entry): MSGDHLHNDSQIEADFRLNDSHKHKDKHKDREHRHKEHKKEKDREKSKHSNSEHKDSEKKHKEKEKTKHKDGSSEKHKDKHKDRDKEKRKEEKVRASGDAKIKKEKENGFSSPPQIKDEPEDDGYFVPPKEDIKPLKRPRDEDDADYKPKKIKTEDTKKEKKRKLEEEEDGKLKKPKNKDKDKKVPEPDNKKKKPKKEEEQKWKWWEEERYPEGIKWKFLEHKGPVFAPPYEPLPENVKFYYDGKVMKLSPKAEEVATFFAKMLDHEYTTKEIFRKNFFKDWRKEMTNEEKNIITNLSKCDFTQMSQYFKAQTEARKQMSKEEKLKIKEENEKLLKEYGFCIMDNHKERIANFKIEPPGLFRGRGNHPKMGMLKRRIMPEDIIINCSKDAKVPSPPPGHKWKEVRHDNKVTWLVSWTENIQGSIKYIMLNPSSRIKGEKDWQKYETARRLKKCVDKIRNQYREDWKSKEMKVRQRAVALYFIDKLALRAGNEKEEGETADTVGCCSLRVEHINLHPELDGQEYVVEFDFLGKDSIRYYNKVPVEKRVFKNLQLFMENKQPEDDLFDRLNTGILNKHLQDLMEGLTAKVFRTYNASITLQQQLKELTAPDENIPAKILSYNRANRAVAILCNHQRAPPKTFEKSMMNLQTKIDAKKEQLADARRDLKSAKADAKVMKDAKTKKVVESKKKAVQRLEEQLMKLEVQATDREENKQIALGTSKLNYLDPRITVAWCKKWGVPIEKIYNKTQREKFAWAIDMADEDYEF

[2] = test system: Staphylococcus epidermidis; experiment: Antibacterial activity against methicillin-sensitive Staphylococcus epidermidis assessed as growth inhibition by agar dilution assay; assay type: functional
Procedure, shortened: (§1)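 Agar dilution MIC per CLSI (aerobic and anaerobic methods); compounds dissolved in DMSO, reference antibiotics in sterile water. MIC taken as lowest concentration with no visible growth; determined at least twice on separate days, higher value reported. Clinical isolate ranges summarized as MIC50/MIC90.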

[3] = target: T2, DNA topoisomerase 1 (Escherichia coli (strain K12)) (UniProt P06612); experiment: Inhibition of Escherichia coli topoisomerase 1-mediated pHOT-1 DNA relaxation at >90 uM treated with pHOT-1 substrate for 15 mins prior to enzyme addition for 30 mins by agarose gel electrophoresis
T2 sequence (whole entry): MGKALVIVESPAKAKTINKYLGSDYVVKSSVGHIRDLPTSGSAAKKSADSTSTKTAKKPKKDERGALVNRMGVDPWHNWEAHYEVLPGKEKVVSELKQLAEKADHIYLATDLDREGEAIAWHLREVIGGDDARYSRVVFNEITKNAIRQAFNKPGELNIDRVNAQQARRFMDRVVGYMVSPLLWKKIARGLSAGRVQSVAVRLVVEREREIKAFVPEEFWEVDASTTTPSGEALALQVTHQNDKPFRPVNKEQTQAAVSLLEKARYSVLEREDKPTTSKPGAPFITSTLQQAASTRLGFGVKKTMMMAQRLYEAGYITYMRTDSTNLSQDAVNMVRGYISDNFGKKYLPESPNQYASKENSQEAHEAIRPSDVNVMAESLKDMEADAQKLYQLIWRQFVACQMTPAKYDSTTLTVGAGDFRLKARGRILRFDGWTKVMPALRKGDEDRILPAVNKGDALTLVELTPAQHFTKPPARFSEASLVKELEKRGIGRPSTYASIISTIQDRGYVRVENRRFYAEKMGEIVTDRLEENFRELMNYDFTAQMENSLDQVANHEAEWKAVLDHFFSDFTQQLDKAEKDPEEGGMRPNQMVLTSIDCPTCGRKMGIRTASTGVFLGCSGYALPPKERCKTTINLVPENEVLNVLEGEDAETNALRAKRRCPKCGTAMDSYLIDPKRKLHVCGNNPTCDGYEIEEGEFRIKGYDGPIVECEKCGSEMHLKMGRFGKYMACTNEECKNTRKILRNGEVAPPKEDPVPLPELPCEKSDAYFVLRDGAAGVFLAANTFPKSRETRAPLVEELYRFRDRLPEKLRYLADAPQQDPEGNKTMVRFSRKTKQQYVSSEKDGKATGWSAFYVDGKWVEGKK

[4] = test system: Brevibacillus laterosporus; experiment: Antibacterial activity against Brevibacillus laterosporus ATCC 64 assessed as growth inhibition by agar dilution assay; assay type: functional
[5] = In vivo acute toxicity in iv dosed Kunming mouse; assay type: organism-based
Procedure, shortened: (§2)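 Male and female adult Kunming mice (18−22 g) received a single intravenous injection at various doses (n = 10 per group, 200 μL per mouse). Compound was given in polyethylene glycol−water (1:1, v/v), and controls received vehicle alone. Mortality was recorded for 7 days. LD50 was estimated by probit analysis.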

Staphylococcus aureus [6] = experiment: Antibacterial activity against methicillin-sensitive Staphylococcus aureus assessed as growth inhibition by agar dilution assay; assay type: functional; procedure, shortened: as §1
Staphylococcus aureus [7] = experiment: Antibacterial activity against Staphylococcus aureus ATCC 29213 assessed as growth inhibition by agar dilution assay; assay type: functional; procedure, shortened: as §1
Enterococcus faecalis = experiment: microbe, parasite or virus in culture; assay type: functional; details: ATCC 29212
[8] = Binding affinity to supercoiled pHOT-1 DNA assessed as unwinding of DNA helix by measuring shift of negative to positive supercoiled pHOT-1 at 10 to 150 uM treated 15 mins prior to Escherichia coli topoisomerase 1 addition for 30 mins by agarose gel electrophoresis
[9] = Binding affinity to supercoiled pHOT-1 DNA assessed as unwinding of DNA helix by measuring distribution of topoisomers at 10 to 150 uM treated 15 mins prior to human topoisomerase 1 addition for 30 mins by agarose gel electrophoresis
Bacillus cereus = experiment: Antibacterial activity against Bacillus cereus ATCC 10231 assessed as growth inhibition by agar dilution assay; assay type: functional
Escherichia coli = experiment: Antibacterial activity against Escherichia coli PQ 37 harboring OM permeability barrier mutant assessed as growth inhibition by agar dilution assay; assay type: functional
Procedure, shortened: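 CLSI agar dilution MIC against aerobic and anaerobic strains. Test compounds were dissolved in DMSO and reference antibiotics in sterile water. MIC was taken as the lowest concentration showing no bacterial growth. Each MIC was determined at least twice on separate days, and the higher value was reported. E. coli PQ 37 was cultured in LA medium.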

Mus musculus = experiment: In vivo acute toxicity in Kunming mouse assessed as mortality at 100 mg/kg, iv administered as single dose measured within 7 days; assay type: organism-based; parameters: dose 100 mg/kg, route intravenous; details: 168 h; procedure, shortened: as §2

Chain of DNA gyrase (Staphylococcus aureus) (P0A0K8 2-644 limits assumed): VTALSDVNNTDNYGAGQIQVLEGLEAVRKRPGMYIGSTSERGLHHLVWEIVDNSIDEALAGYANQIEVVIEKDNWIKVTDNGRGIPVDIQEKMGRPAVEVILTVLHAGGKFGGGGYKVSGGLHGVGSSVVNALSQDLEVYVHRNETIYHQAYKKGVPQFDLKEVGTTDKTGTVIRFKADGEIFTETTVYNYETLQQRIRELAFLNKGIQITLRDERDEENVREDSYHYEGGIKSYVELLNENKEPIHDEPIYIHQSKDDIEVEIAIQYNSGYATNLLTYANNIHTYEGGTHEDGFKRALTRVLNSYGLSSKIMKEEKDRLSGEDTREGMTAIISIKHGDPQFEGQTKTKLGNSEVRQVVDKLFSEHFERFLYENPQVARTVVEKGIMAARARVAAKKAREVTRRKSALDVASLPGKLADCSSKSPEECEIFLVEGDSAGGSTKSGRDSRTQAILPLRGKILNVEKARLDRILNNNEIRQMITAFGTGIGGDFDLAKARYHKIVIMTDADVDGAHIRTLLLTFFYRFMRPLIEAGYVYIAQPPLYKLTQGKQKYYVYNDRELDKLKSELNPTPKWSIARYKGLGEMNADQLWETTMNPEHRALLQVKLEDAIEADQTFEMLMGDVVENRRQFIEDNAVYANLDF
Chain of DNA gyrase (Staphylococcus aureus) (P20831 whole entry partner): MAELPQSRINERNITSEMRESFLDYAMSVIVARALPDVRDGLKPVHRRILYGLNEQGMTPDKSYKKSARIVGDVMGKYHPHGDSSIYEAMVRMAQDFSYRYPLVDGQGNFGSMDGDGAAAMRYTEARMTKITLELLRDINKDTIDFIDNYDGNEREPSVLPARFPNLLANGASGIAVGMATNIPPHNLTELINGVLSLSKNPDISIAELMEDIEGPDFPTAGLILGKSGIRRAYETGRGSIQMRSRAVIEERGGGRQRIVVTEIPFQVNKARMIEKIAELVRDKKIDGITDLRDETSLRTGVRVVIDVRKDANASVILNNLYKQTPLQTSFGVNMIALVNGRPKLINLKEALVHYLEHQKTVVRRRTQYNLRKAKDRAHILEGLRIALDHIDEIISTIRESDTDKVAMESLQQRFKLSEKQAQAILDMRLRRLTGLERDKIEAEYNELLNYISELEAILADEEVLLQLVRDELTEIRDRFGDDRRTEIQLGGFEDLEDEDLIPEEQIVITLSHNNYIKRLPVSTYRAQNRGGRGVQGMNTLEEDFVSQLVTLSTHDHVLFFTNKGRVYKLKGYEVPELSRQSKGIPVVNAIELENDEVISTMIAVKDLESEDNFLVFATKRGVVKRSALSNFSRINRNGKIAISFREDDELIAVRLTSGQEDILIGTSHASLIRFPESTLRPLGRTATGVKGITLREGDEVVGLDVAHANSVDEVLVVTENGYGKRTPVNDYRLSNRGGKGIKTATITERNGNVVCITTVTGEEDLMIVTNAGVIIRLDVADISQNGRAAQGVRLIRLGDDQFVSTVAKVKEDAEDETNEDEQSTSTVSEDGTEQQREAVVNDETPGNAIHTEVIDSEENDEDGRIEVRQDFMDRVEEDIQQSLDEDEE

**Q.** Which results are given for `Cc1cc(O)c2c(c1)C(=O)c1c(I)c(O)c(I)c(O)c1C2=O`?
**A.** inhibition [1]: Active; inhibition (INH) (DNA topoisomerase 1): Not Active; MIC [2]: 1 µg/mL (≈ 1.92 µM); inhibition [3]: Active; MIC [4]: 4 µg/mL (≈ 7.66 µM); LD50 [5]: 110 mg/kg; MIC (Staphylococcus aureus [6]): 8 µg/mL (≈ 15.3 µM); MIC (Staphylococcus aureus [7]): 8 µg/mL (≈ 15.3 µM); MIC (Enterococcus faecalis): 16 µg/mL (≈ 30.6 µM); Activity [8]: inactive; Activity [9]: inactive; MIC (Bacillus cereus): 4 µg/mL (≈ 7.66 µM); MIC (Escherichia coli): 8 µg/mL (≈ 15.3 µM); Activity (Mus musculus): Non-toxic
